We go through 29 molecules from ChEMBL document CHEMBL1944541, “Novel inhibitors of nitric oxide synthase with antioxidant properties” (Eur J Med Chem, 2012).

Test [1] addresses T1, Nitric oxide synthase 3 (Mus musculus, UniProt P70313).
T1 sequence (P70313 whole entry): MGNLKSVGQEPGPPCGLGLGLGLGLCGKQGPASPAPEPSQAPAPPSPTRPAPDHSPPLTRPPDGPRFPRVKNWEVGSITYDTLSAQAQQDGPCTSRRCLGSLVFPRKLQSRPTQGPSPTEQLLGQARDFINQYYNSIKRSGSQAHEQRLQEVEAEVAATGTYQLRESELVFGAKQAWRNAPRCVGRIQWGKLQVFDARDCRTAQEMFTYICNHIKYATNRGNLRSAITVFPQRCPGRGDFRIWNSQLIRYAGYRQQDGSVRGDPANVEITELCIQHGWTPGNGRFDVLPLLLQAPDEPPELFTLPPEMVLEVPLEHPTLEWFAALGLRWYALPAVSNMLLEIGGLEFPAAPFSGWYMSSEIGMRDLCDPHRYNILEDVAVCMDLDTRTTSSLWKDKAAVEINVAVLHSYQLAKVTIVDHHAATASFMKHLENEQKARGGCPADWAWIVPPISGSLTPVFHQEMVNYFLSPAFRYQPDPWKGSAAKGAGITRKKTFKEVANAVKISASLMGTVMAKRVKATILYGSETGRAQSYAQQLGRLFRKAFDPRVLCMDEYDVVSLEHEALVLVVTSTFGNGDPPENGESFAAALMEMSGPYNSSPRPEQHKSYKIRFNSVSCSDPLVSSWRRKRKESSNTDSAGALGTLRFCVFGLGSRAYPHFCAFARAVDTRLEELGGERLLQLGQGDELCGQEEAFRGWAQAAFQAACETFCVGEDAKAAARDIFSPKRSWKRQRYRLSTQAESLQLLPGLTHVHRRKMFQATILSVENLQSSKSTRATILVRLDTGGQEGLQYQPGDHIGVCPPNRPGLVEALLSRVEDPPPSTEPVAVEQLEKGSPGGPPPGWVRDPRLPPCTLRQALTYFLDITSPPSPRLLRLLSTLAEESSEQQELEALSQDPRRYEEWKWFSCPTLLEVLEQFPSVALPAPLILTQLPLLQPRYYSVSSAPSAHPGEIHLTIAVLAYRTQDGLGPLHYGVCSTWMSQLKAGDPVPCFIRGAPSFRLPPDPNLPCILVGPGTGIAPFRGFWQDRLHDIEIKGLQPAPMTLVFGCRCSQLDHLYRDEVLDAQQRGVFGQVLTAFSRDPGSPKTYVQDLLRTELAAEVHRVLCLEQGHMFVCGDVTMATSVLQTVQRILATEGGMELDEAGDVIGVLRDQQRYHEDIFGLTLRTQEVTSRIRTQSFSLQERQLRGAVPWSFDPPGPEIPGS
Nature of the test: Inhibition of C57BL/6 mouse eNOS assessed as conversion of oxyhemoglobin to methemoglobin by UV spectrophotometer analysis. An outline of the steps: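 eNOS from H5V mouse endothelial cells (passage 5, DMEM with 10% FCS, 37 °C, 5% CO2). Cells were sonicated in Tris-HCl pH 7.4 with EDTA, DTT and protease inhibitors, and the 20,000 g supernatant was used. Activity was followed as oxyhemoglobin→methemoglobin conversion in Hepes pH 7.4 with L-arginine, NADPH, FAD, BH4, Ca2+ and calmodulin. Compounds tested at 500, 100 and 50. Results reported as Ki or percent inhibition.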

For test [2], the system named is Radical scavenging activity. The experiment in a line: Antioxidant activity assessed as DPPH free radical scavenging activity after 10 mins. The format is functional. The gist of the method: (§1)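 Compounds in ethanol with DPPH radical, tested at 50, 100 and 500, held 10 min at room temperature. Absorbance read at 517 nm and reported as percent decrease against control. IC50 was calculated for selected compounds. Trolox served as reference. Standard deviation was ≤10% (n ≥ 3).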

Test [3] addresses Nitric oxide synthase 1 (Rattus norvegicus, UniProt P29476). Nature of the test: Inhibition of rat recombinant nNOS expressed in baculovirus-infected Sf9 cells assessed as conversion of oxyhemoglobin to methemoglobin by UV spectrophotometer analysis.
Test [4] has as its system Plasma. The experiment in a line: Antioxidant activity in human plasma assessed as inhibition of Fe2+-induced lipid hydroperoxidation after 2 hrs by FOX assay. In kind it is functional, cell-free.
The nature of test [5]: Antioxidant activity assessed as NADH oxidation-induced superoxide radical scavenging activity after 20 mins. In kind it is functional. An outline of the steps: (§2)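 Superoxide generated without a Fenton-type reaction from NADH, EDTA/MnCl2 and β-mercaptoethanol in triethanolamine-diethanolamine buffer, pH 7.4 (1 mL). Compounds tested at 25, 50 and 100. […] IC50 was calculated. SOD (40 mU/ml) served as reference. SD ≤10% (n ≥ 3).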

A short description of test [6]: Antioxidant activity assessed as NADH oxidation-induced superoxide radical scavenging activity at 25 uM after 20 mins relative to control. The format is functional. The gist of the method:
as §2

The nature of test [7]: Antioxidant activity assessed as NADH oxidation-induced superoxide radical scavenging activity at 100 uM after 20 mins relative to control. The format is functional. The gist of the method: as §2
The subject of test [8] is Radical scavenging activity. The experiment in a line: Antioxidant activity assessed as DPPH free radical scavenging activity at 100 uM after 10 mins relative to control. The format is functional. An outline of the steps: as §1
Test [9] is described as follows: Antioxidant activity assessed as NADH oxidation-induced superoxide radical scavenging activity at 50 uM after 20 mins relative to control. The format is functional. The gist of the method:
as §2

The subject of test [10] is Radical scavenging activity. Nature of the test: Antioxidant activity assessed as DPPH free radical scavenging activity at 50 uM after 10 mins relative to control. The format is functional. The gist of the method: as §1
The test system of test [11] is Radical scavenging activity. The experiment in a line: Antioxidant activity assessed as DPPH free radical scavenging activity at 500 uM after 10 mins relative to control. In kind it is functional. An outline of the steps:
as §1

In test [12] the test system is Plasma. Nature of the test: Antioxidant activity in human plasma assessed as inhibition of Fe2+-induced lipid hydroperoxidation at 100 uM after 2 hrs by FOX assay relative to control. The format is functional, cell-free. The gist of the method: (§3)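 Plasma from a healthy donor: heparinized venous blood taken after an overnight fast, spun at 800 g for 20 min. Plasma was diluted 1:1 with oxygenated PBS and incubated 2 h at 37 °C with or without compound (10, 50, 100). Lipid hydroperoxides were measured by FOX assay (Fe2+→Fe3+ with xylenol orange, 560 nm), calibrated against H2O2. Results given as percent inhibition against untreated plasma.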

Test [13] concerns Plasma. The experiment in a line: Antioxidant activity in human plasma assessed as inhibition of Fe2+-induced lipid hydroperoxidation at 50 uM after 2 hrs by FOX assay relative to control. In kind it is functional, cell-free. The gist of the method:
as §3

Test [14] has as its system Plasma. The experiment in a line: Antioxidant activity in human plasma assessed as inhibition of Fe2+-induced lipid hydroperoxidation at 25 uM after 2 hrs by FOX assay relative to control. In kind it is functional, cell-free.

SMILES strings stand for the structures.

Nitric oxide synthase 1, sequence (P29476 whole entry): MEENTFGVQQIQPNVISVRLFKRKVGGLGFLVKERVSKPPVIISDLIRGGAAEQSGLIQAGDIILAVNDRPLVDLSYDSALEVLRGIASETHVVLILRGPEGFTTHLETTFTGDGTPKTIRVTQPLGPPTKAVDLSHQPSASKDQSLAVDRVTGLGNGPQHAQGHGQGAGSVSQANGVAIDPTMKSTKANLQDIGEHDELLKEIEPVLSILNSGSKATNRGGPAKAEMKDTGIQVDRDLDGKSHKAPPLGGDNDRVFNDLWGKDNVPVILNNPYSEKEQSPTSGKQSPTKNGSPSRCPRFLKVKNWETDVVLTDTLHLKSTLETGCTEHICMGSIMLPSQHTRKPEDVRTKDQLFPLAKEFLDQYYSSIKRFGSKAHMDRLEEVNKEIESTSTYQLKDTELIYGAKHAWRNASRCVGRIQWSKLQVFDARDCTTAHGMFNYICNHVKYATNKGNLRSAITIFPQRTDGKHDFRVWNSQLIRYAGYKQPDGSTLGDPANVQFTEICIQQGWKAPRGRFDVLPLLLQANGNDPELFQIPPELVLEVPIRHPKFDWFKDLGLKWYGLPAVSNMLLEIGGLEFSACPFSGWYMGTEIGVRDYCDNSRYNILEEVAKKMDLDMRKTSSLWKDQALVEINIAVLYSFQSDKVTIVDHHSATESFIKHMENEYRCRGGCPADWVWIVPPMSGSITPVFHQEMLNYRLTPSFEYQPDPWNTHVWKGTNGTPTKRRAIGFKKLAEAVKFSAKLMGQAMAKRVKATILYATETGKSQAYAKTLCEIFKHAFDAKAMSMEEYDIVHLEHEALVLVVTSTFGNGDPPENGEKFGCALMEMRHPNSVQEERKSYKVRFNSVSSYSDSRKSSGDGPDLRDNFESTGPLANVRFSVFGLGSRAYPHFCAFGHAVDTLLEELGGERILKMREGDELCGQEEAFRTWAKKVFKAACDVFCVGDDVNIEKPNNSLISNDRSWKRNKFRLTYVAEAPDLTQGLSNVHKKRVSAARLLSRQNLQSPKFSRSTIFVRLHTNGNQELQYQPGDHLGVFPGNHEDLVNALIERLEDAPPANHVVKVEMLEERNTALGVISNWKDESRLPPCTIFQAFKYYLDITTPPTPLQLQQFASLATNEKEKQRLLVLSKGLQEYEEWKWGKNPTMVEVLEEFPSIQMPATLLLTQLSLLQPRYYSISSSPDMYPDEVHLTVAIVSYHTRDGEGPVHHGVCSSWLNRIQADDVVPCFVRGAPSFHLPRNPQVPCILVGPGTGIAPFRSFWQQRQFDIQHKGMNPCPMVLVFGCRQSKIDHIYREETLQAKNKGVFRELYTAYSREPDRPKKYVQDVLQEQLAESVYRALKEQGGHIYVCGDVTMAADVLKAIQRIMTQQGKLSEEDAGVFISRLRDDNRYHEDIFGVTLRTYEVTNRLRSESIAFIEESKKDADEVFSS

`Cc1nccn1CC(=O)c1ccc([N+](=O)[O-])cc1`: the Ki is more than 2000 µM in [1] and 74 µM in test [3]. The values for the IC50 in [2], in test [4] and in test [5] were 165 µM, 1.75 µM and 70 µM, respectively.
Consider `O=C(Cn1cncn1)c1ccc([N+](=O)[O-])cc1`, for which the Ki in test [1] came out at 40 µM; in [3], 47.5 µM.
For `O=C(Cn1cccc1)c1ccc([N+](=O)[O-])cc1`, the Ki in test [3] came to 230 µM.
Regarding `Cc1nccn1CC(=O)c1ccc(Br)cc1`, in [3], the Ki stood at 620 µM.
With `Cc1cc2ncn(CC(=O)c3ccc([N+](=O)[O-])cc3)c2cc1C`, the Activity in [6] is 0%; in [7], 45%; in test [8], 19%; in test [2] it was “Dose-dependent effect”; in [9], 37%; in [10], 11%. Also, the results for the Activity result in [5] and in test [11] were “Dose-dependent effect” and 45%, respectively. Further, the Ki turned out to be 37.5 µM in test [1] and 13.8 µM in test [3]. Moreover, the IC50 in test [2] is more than 500 µM; in test [5], more than 100 µM.
`CC(C)c1nccn1CC(=O)c1ccccc1`: the Ki in test [3] was 750 µM.
The same measure, in the same setting: as for `CC(C)c1nccn1CC(=O)c1ccc(Br)cc1`, the figure is 450 µM.
As for `CC(C)c1nccn1CC(=O)c1ccc([N+](=O)[O-])cc1`, the Ki in [1] amounted to 500 µM; in test [3] it was 22.5 µM. The results for the IC50 in test [2], in test [4] and in test [5] were 230 µM, more than 100 µM and 185 µM, respectively.
In the case of `Cc1nccn1CC(=O)c1ccccc1`, in test [3], the Ki is more than 500 µM.
For `O=C(Cn1ccnc1-c1ccccc1)c1ccc([N+](=O)[O-])cc1`, the figures for the Ki in test [1] and in test [3] were 37.5 µM and 40 µM, respectively.
In the case of `Cc1cncn1CC(=O)c1ccc([N+](=O)[O-])cc1`, the figures for the Ki in test [1] and in test [3] were 45 µM and 90 µM, respectively.
Turning to `O=C(Cn1nnc2ccccc21)c1ccc([N+](=O)[O-])cc1`, the Activity was 26% in test [6]; 51% in test [7]; 21% in [8]; “Dose-dependent effect” in test [2]; 35% in test [9]; 14% in test [10]. Also, the figures for the Activity entry in test [5] and in test [11] were “Dose-dependent effect” and 31%, respectively. The Ki in test [1] came to 32.5 µM; in test [3] it was 12.5 µM. The IC50 was more than 500 µM in test [2], 17 µM in test [4] and 85 µM in test [5]. Also, the figures for the inhibition in [12], in test [13] and in [14] were 57%, 48% and 37%, respectively.
Consider `O=C(Cn1cc2ccccc2n1)c1ccc([N+](=O)[O-])cc1`, for which the figures for the Ki in test [1] and in [3] were 60 µM and 32.5 µM, respectively.
For `O=C(Cn1cnc(-c2ccccc2)c1)c1ccc([N+](=O)[O-])cc1` the same measures were 70 µM and 45 µM.
For `O=C(Cn1cnc2cccnc21)c1ccc([N+](=O)[O-])cc1` the same measures were 70.2 µM and 31.7 µM.
For `O=C(Cn1cnc2ccccc21)c1ccc([N+](=O)[O-])cc1` the same measures were 2.75 µM and 46.6 µM.
For `O=C(Cn1cnc2ccccc21)c1ccccc1`, the Ki in [3] turned out to be 480 µM.
For the molecule `O=C(Cn1ccnc1)c1ccc([N+](=O)[O-])cc1`, the figures for the inhibitory constant (Ki) in [1] and in test [3] were more than 5000 µM and 105 µM, respectively. The IC50 was determined as 415 µM in test [2], 18 µM in test [4] and 165 µM in test [5].
On to `O=C(Cn1cnc(-c2ccccc2)c1-c1ccccc1)c1ccc([N+](=O)[O-])cc1`, for which the Ki was determined as 25 µM in test [1] and 36.3 µM in test [3].
For `O=C(Cn1cnc([N+](=O)[O-])c1)c1ccc([N+](=O)[O-])cc1` the same measures were 120 µM and 120 µM.
For `Cc1ccnn1CC(=O)c1ccc([N+](=O)[O-])cc1` the same measures were 30 µM and 63 µM.
In the case of `CCc1nc(C)cn1CC(=O)c1ccc([N+](=O)[O-])cc1`, the Ki in test [1] and in test [3] was 75 µM each time.
With `O=C(Cn1cccn1)c1ccc([N+](=O)[O-])cc1`, the values for the Ki in test [1] and in [3] were 60 µM and 40 µM, respectively.
With `CCCc1nccn1CC(=O)c1ccc([N+](=O)[O-])cc1`, the Activity in test [6] was 22%; in test [7], 62%; in test [8] it was 35%; in test [2], “Dose-dependent effect”; in test [9] it was 34%; in test [10] it was 25%. Moreover, the results for the Activity entry in test [5] and in [11] were “Dose-dependent effect” and 56%, respectively. Further, the Ki was 45 µM in test [1] and 40 µM in [3]. For the same molecule, the IC50 in [2] is 262 µM; in [4] it was more than 100 µM; in [5], 38 µM. Besides, the inhibition in test [12] was 44%; in test [13], 31%; in test [14], 30%.
Take `O=C(Cn1nc2ccccc2n1)c1ccc([N+](=O)[O-])cc1`: the Ki in test [1] came to 30 µM; in [3] it was 22.5 µM.
On to `O=C(Cn1ccnc1)c1ccc(S(=O)(=O)C(F)(F)F)cc1`, for which the Ki in test [3] is 450 µM.
Consider `O=C(Cn1cc2cccc([N+](=O)[O-])c2n1)c1ccc([N+](=O)[O-])cc1`, for which the figures for the Ki in test [1] and in [3] were 75 µM and 66.2 µM, respectively.
Turning to `Cc1cc(C)n(CC(=O)c2ccc([N+](=O)[O-])cc2)n1`, the Ki in [1] was found to be 90 µM; in test [3], 65 µM.
For `O=C(Cn1cnc2ncccc21)c1ccc([N+](=O)[O-])cc1` the same measures were 45 µM and 35.8 µM.
